What was measured:
[1] = melting temperature; fluorescence melt of hairpins on a sequencing array, two-state fit, raised by 9.35 °C to match UV melts; conditions: sodium 0.088 M
Method in brief: (§1)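 Folding enthalpy and melting temperature were estimated with bootstrapped two-state fits and combined across four replicates by inverse-variance weighting, with fitted temperatures raised by 9.35 °C to match UV melts. The data were Cy3 fluorescence of library hairpins, with annealed Cy3 and quencher oligos, on a sequenced MiSeq flow cell in 50 mM Na-HEPES pH 8.0, 25 mM NaCl, imaged in 2.5 °C steps up to 60 °C and normalised to pre-quench Cy3 and control constructs.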

[2] = folding enthalpy; higher = less favourable; fluorescence melt of hairpins on a sequencing array, two-state fit; conditions: sodium 0.088 M
Method in brief: as §1

Row | Sequence | Tm [1] | folding enthalpy [2]
1 | GCTGGCCGAAAGGCGAGC (((.(((....))).))) | 66.5 °C | -26.3 kcal/mol
2 | GATCGTGGAAACATGGTC ((.(.((....)).).)) | 32.7 °C | -20.4 kcal/mol
3 | GCCCTAGGAAACTAGGAC (.(((((....))))).) | 37.7 °C | -19.6 kcal/mol
4 | GCGTGTCTACGC ((((....)))) | 57.8 °C | -25.8 kcal/mol
5 | GATCGCTGGGGCGATC ((((((....)))))) | 69.1 °C | -32.2 kcal/mol
6 | GGTGAGCGAAAGCTGACC (((.(((....))).))) | 55 °C | -37.8 kcal/mol
7 | GCGTATGACGC ((((...)))) | 54 °C | -17.5 kcal/mol
8 | GCAATCGAAAGATATTGC ((((((....)))..))) | 35.5 °C | -18.7 kcal/mol
9 | GCCAGCGAAAGCTACGGC ((((((....)))..))) | 49.8 °C | -19.9 kcal/mol
10 | GATCGTTTCTACGATC ((((((....)))))) | 55.8 °C | -43 kcal/mol
11 | GATCGCTCTCGCGATC ((((((....)))))) | 67.6 °C | -34.2 kcal/mol
12 | GGACATGGAAACATGTTC (.(((((....))))).) | 47.4 °C | -27.6 kcal/mol
13 | GACAGCGAAAGCTTGTC ((((((....))).))) | 52.6 °C | -22 kcal/mol
14 | GACGCACGAAAGTGTGTC (((.(((....))).))) | 61.8 °C | -45.6 kcal/mol
15 | GCTAGGCGAAAGCCAAGC (((.(((....))).))) | 56.1 °C | -40 kcal/mol
16 | GCAGCTCGAAAGAGATGC (((.(((....))).))) | 68.6 °C | -42.1 kcal/mol
17 | GGTGACCGAAAGGTAACC (((.(((....))).))) | 57.1 °C | -41.1 kcal/mol
18 | GCGCTTGGAAACAGGTGC ((.(.((....)).).)) | 40.6 °C | -28.5 kcal/mol
19 | CGAGCGGAAACGCGTCG ((((((....))).))) | 53.6 °C | -13.2 kcal/mol
20 | GGGGACGAAAGTCAGCCC ((((((....)))..))) | 49.5 °C | -15.4 kcal/mol
21 | GCGATTACGAAAGTACGC (((..(((....)))))) | 43.4 °C | -26 kcal/mol
22 | GTTTTGGGAAACTAAAAC (((((.(....).))))) | 36.6 °C | -24.3 kcal/mol
23 | GACAGTGGAAACACCATC ((..(((....)))..)) | 19.9 °C | -10.3 kcal/mol

Row | Sequence | Tm [1] | folding enthalpy [2]
24 | GCCGCGCGAAAGCTCCGC ((.(.((....)).).)) | 33.2 °C | -7.61 kcal/mol
25 | GTGATCCGAAAGGACAC (((.(((....)))))) | 50.7 °C | -22.5 kcal/mol
26 | CGTTAGCGGAAACGCACG (((..(((....)))))) | 39.8 °C | -18.1 kcal/mol
27 | GAGCCCGAAAGGGAGCTC ((((((....)))..))) | 55.6 °C | -20 kcal/mol
28 | GTTGCAGGAAACTGCAGC (.(((((....))))).) | 51.5 °C | -17.4 kcal/mol
29 | GGCTCGGGAAACCAAGCC ((((.((....)).)))) | 48.8 °C | -35.3 kcal/mol
30 | GCTTCGCGAAAGCGTTGC ((..(((....)))..)) | 47.2 °C | -20.3 kcal/mol
31 | GCAGCCACGAAAGTGTGC (((..(((....)))))) | 40.2 °C | -12.5 kcal/mol
32 | GCGAACGAAAGTTGCCGC ((((((....)))..))) | 42.4 °C | -16.6 kcal/mol
33 | CGTTTCGGAAACGACACG (((.(((....))).))) | 44.8 °C | -29.6 kcal/mol
34 | CGATCACGGAAACGTTCG (((..(((....)))))) | 35.5 °C | -17.2 kcal/mol
35 | GATCGGCCCCCCGATC ((((((....)))))) | 56.1 °C | -37.1 kcal/mol
36 | GCGATTGCTCGC ((((....)))) | 52.5 °C | -14.3 kcal/mol
37 | GCAAAGCGAAAGCTACGC ((..(((....)))..)) | 40.8 °C | -11 kcal/mol
38 | GCCACCGAAAGGTCTGGC ((((((....)))..))) | 47.4 °C | -19.4 kcal/mol
39 | GCCACAGGAAACCGTGGC (((((.(....).))))) | 55.4 °C | -43 kcal/mol
40 | GATCATGCCCATGATC ((((((....)))))) | 53.5 °C | -43 kcal/mol
41 | GCGTTGCGAAAGCAGAGC ((..(((....)))..)) | 63.4 °C | -35.8 kcal/mol
42 | GATCTCCAGGAGATC ((((((...)))))) | 52.3 °C | -37.3 kcal/mol
43 | GGACTAGGAAACTGGTCC ((((.((....)).)))) | 50.9 °C | -41.6 kcal/mol
44 | GATCTCGTTCGAGATC ((((((....)))))) | 60.9 °C | -41.4 kcal/mol
45 | GCGATGCGTCGC ((((....)))) | 64.5 °C | -20.1 kcal/mol
46 | GCTTTGCGAAAGCCAAGC ((((.((....)).)))) | 52.6 °C | -23 kcal/mol

Row | Sequence | Tm [1] | folding enthalpy [2]
47 | GCGTAAAGACGC ((((....)))) | 46.9 °C | -17.8 kcal/mol
48 | GCAGCCGAAAGGCGTTGC ((((((....)))..))) | 53.3 °C | -13.8 kcal/mol
49 | GATCGCGAGCGCGATC ((((((....)))))) | 67.2 °C | -35.4 kcal/mol
50 | GATCTTCGTGAAGATC ((((((....)))))) | 53.3 °C | -41 kcal/mol
51 | GTGAACGGAAACGTCCAC (((.(((....))).))) | 45.1 °C | -31.9 kcal/mol
52 | GTGACGGGAAACCGTTGC (..((((....))))..) | 45.4 °C | -17.6 kcal/mol
53 | GGCGGTCCGAAAGGAGCC (((..(((....)))))) | 46.6 °C | -17.7 kcal/mol
54 | GCTATCGAAAGATTAAGC ((((((....)))..))) | 34.6 °C | -17.1 kcal/mol
55 | GATCAAATCGTTGATC ((((((....)))))) | 42.4 °C | -30.6 kcal/mol
56 | GATCAGCACCCTGATC ((((((....)))))) | 48.7 °C | -33.1 kcal/mol
57 | GATCGTCTCCACGATC ((((((....)))))) | 53.7 °C | -38.1 kcal/mol
58 | CGCGCGGAAACGCCGCG ((((((....))).))) | 69.2 °C | -20 kcal/mol
59 | GAAAGCGAAAGCTCTTC ((((((....))).))) | 44.3 °C | -17.9 kcal/mol
60 | GATCGATACCTCGATC ((((((....)))))) | 53.1 °C | -35.1 kcal/mol
61 | GTGGGAGGAAACTCTCGC (.(.(((....))).).) | 37.2 °C | -30.2 kcal/mol
62 | GCACACGAAAGTGCATGC ((((((....)))..))) | 42.1 °C | -14.4 kcal/mol
63 | GCAGACGAAAGTCAATGC ((((((....)))..))) | 43.9 °C | -19.3 kcal/mol
64 | GGCCAAACGAAAGTTGCC (((..(((....)))))) | 44 °C | -22.6 kcal/mol
65 | GAGCCCGGAAACGGGCCC (.(((((....))))).) | 49.7 °C | -7.26 kcal/mol
66 | GATCCTTGACAGGATC ((((((....)))))) | 49.7 °C | -28.2 kcal/mol
67 | GCGCTAGGAAACTGGTGC ((.(.((....)).).)) | 44.3 °C | -28.9 kcal/mol
68 | GTCCAGGGAAACCCGGAC ((((.((....)).)))) | 51 °C | -36.1 kcal/mol
69 | GTAGCAGGAAACTACTAC ((((.((....)).)))) | 35 °C | -24.4 kcal/mol

Row | Sequence | Tm [1] | folding enthalpy [2]
70 | GTGAAAGCGAAAGCTCAC (((..(((....)))))) | 47.6 °C | -23.9 kcal/mol
71 | GATCGAAAGTTCGATC ((((((....)))))) | 50.4 °C | -36.2 kcal/mol
72 | GGTGGAGGAAACTCCACC (((((((....))))))) | 67.5 °C | -38.6 kcal/mol
73 | GCATGGCGAAAGCAACGC ((.(.((....)).).)) | 30.7 °C | -10.8 kcal/mol
74 | GTCCGCCCGAAAGGGGAC (((..(((....)))))) | 47.3 °C | -18.7 kcal/mol
75 | GGGATCGGAAACGGTTCC ((.(.((....)).).)) | 40.9 °C | -35.7 kcal/mol
76 | GGTGGGTCGAAAGACACC (((..(((....)))))) | 50.9 °C | -12.4 kcal/mol
77 | GTCGACGAAAGTCTGAC ((((((....))).))) | 49.5 °C | -21.8 kcal/mol
78 | GATCACCCCGGTGATC ((((((....)))))) | 59.8 °C | -36.8 kcal/mol
79 | GAATTAGGAAACTAATTC (((((((....))))))) | 46.9 °C | -38.8 kcal/mol
80 | GATTGCGGAAACGCAACC (.(((((....))))).) | 45.5 °C | -12.2 kcal/mol
81 | CGTCCACGGAAACGTACG (((..(((....)))))) | 28.5 °C | -15.7 kcal/mol
82 | GCGCGTCGAAAGACCGC (((.(((....)))))) | 67.3 °C | -32.8 kcal/mol
83 | GCGGACGAAAGTCGCCGC ((((((....)))..))) | 52.4 °C | -18.1 kcal/mol
84 | GAGGTGGAAACACCTC ((((((....)))))) | 63.4 °C | -33.3 kcal/mol
85 | GTTTGGGGAAACCTGAAC (((..((....))..))) | 32 °C | -16 kcal/mol
86 | GCAGTCGAAAGACGATGC ((((((....)))..))) | 46.5 °C | -18 kcal/mol
87 | GGAACCGAAAGGTGGTCC ((((((....)))..))) | 35.4 °C | -14.7 kcal/mol
88 | GAAGACGAAAGTCGGTTC ((((((....)))..))) | 34.4 °C | -12.8 kcal/mol
89 | GATCGAAACATCGATC ((((((....)))))) | 50 °C | -39.9 kcal/mol
90 | GTGTCTGAAAAGACAC ((((((....)))))) | 61 °C | -33.7 kcal/mol
91 | GAGGACGAAAGTCGCTC ((((((....))).))) | 46 °C | -17.8 kcal/mol
92 | GTAGCAGCGAAAGCTTAC (((..(((....)))))) | 26.8 °C | -10.3 kcal/mol

Reference: the array DNA melting data of Ke et al. (doi:10.1101/2024.01.08.574731)
